Measured values from ChEMBL document CHEMBL5136969, “A niclosamide-tobramycin hybrid adjuvant potentiates cefiderocol against P. aeruginosa” (2021).
≈ marks a conversion by molar mass, not a printed value. Calls of active or inactive are those of the source.

Assays:
[1] = system: Escherichia coli; test: Potentiation of ciprofloxacin-induced antibiotic activity against Escherichia coli ATCC 25922 assessed as MIC fold reduction at 8 ug/ml after 18 hrs by microbroth dilution method; format: functional; settings: dose 8 µg/ml
Method in brief: (§1)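 Adjuvant held at a fixed 8 μg/mL while the antibiotic was 2-fold serially diluted in Mueller-Hinton broth (MHB), per CLSI microbroth dilution. Overnight cultures were adjusted in saline to 0.5 McFarland, then diluted 1:50 in MHB to about 5 × 10^5 CFU/mL final, and incubated 18 h at 37 °C. MIC was the lowest concentration with no visible turbidity, confirmed at 590 nm. Fold potentiation = MIC alone / MIC with adjuvant.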

[2] = system: Pseudomonas aeruginosa; test: Potentiation of cindamycin-induced antibiotic activity against Pseudomonas aeruginosa PAO1 assessed as MIC fold reduction at 8 ug/ml after 18 hrs by microbroth dilution method; format: functional; settings: dose 8 µg/ml; method in brief: as §1
[3] = system: Pseudomonas aeruginosa; test: Antibacterial activity against MDR clinical isolate Pseudomonas aeruginosa PA109084 assessed as reduction in bacterial growth after 18 hrs by microbroth dilution method; format: functional
Method in brief: (§2)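 CLSI broth microdilution. Overnight cultures were adjusted in saline to 0.5 McFarland, diluted 1:50 in Mueller-Hinton broth (MHB), and inoculated at about 5 × 10^5 CFU/mL. Agents were 2-fold serially diluted in MHB, mixed 1:1 with inoculum, and held at 37 °C for 18 h. MIC was the lowest concentration with no visible turbidity, confirmed at 590 nm.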

[4] = system: Escherichia coli; test: Potentiation of cefotaxime-induced antibiotic activity against Escherichia coli ATCC 25922 assessed as MIC fold reduction at 8 ug/ml after 18 hrs by microbroth dilution method; format: functional; settings: dose 8 µg/ml
Method in brief: (§3)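 Initial screen in MHB using a fixed 8 μg mL−1 of adjuvant combined with each antibiotic under 2-fold dilution. Broth microdilution used about 5 × 10^5 CFU/mL at 37 °C for 18 h, with visible turbidity read and confirmed at 590 nm. Fold-potentiation = antibiotic MIC alone ÷ antibiotic MIC with adjuvant.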

[5] = system: Pseudomonas aeruginosa; test: Antibacterial activity against MDR clinical isolate Pseudomonas aeruginosa PA262 assessed as potentiation of cefiderocol antibacterial activity by measuring FIC index after 18 hrs by microbroth dilution method; format: functional
Method in brief: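 Checkerboard in MHB. Cefiderocol was 2-fold serially diluted along one axis and the adjuvant along the other. Inoculum was prepared from 0.5 McFarland saline suspensions diluted 1:50 in MHB, giving about 5 × 10^5 CFU/mL final. Plates ran 18 h at 37 °C, with turbidity confirmed at 590 nm. FIC = combination MIC ÷ MIC alone for each agent, and FIC index = sum of both. Interpretation: ≤0.5 synergy, >0.5–4 additive, >4 antagonism.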

[6] = system: Acinetobacter baumannii; test: Antibacterial activity against Acinetobacter baumannii ATCC 17978 assessed as reduction in bacterial growth after 18 hrs in presence of cefiderocol by microbroth dilution method; format: functional
Method in brief: (§4)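 Checkerboard in Mueller-Hinton broth: cefiderocol 2-fold diluted on one axis, adjuvant 2-fold on the other. Overnight cultures were adjusted to 0.5 McFarland in saline, diluted 1:50 in MHB, and inoculated at about 5 × 10^5 CFU/mL. Incubation was 18 h at 37 °C. Turbidity was read visually and confirmed at 590 nm. FIC index = FIC of antibiotic + FIC of adjuvant; ≤0.5 synergy, >4 antagonism.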

[7] = system: Pseudomonas aeruginosa; test: Antibacterial activity against colistin-resistant clinical isolate Pseudomonas aeruginosa PA114228 assessed as potentiation of cefiderocol antibacterial activity by measuring FIC index after 18 hrs by microbroth dilution method; format: functional
Method in brief: (§5)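 Checkerboard in MHB (iron-replete, not iron-depleted CAMHB). Cefiderocol was 2-fold serially diluted along one axis and the adjuvant along the other. Inoculum was 0.5 McFarland diluted 1:50, about 5 × 10^5 CFU/mL final. Incubation was 18 h at 37 °C, with turbidity read visually and confirmed at 590 nm. FIC was the MIC in combination over the MIC alone for each agent, and the FIC index was their sum. Cut-offs were ≤0.5 synergy, >0.5–4 additive, >4 antagonism.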

[8] = system: Pseudomonas aeruginosa; test: Antibacterial activity against MDR clinical isolate Pseudomonas aeruginosa PA100036 assessed as reduction in bacterial growth after 18 hrs by microbroth dilution method; format: functional
Method in brief: (§6)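 Broth microdilution per CLSI in Mueller-Hinton broth (MHB). Overnight cultures were adjusted to 0.5 McFarland in saline, diluted 1:50 in MHB, and added at about 5 × 10^5 CFU/mL final to equal volumes of 2-fold serial dilutions of agent. Incubation was 18 h at 37 °C. MIC was the lowest concentration with no visible turbidity, confirmed by absorbance at 590 nm.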

[9] = system: Enterobacter cloacae; test: Antibacterial activity against Enterobacter cloacae 117029 assessed as potentiation of cefiderocol antibacterial activity by measuring FIC after 18 hrs by microbroth dilution method; format: functional; method in brief: as §4
[10] = system: Pseudomonas aeruginosa; test: Antibacterial activity against colistin-resistant clinical isolate Pseudomonas aeruginosa PA114228 assessed as reduction in bacterial growth after 18 hrs by microbroth dilution method; format: functional; method in brief: as §6
[11] = system: Acinetobacter baumannii; test: Potentiation of aztreonam-induced antibiotic activity against Acinetobacter baumannii ATCC 17978 assessed as MIC fold reduction at 8 ug/ml after 18 hrs by microbroth dilution method; format: functional; settings: dose 8 µg/ml; method in brief: as §3
[12] = system: Escherichia coli; test: Potentiation of fosfomycin-induced antibiotic activity against Escherichia coli ATCC 25922 assessed as MIC fold reduction at 8 ug/ml after 18 hrs by microbroth dilution method; format: functional; settings: dose 8 µg/ml; method in brief: as §1
[13] = system: Acinetobacter baumannii; test: Potentiation of erythromycin-induced antibiotic activity against Acinetobacter baumannii ATCC 17978 assessed as MIC fold reduction at 8 ug/ml after 18 hrs by microbroth dilution method; format: functional; settings: dose 8 µg/ml; method in brief: as §1
[14] = system: Pseudomonas aeruginosa; test: Potentiation of ceftolozane-induced antibiotic activity against […] Pseudomonas aeruginosa PAO1 assessed as MIC fold reduction at 8 ug/ml after 18 hrs by microbroth dilution method; format: functional, organism-based; settings: dose 8.0 µg/ml; method in brief: as §1
[15] = system: Escherichia coli; test: Potentiation of ceftolozane-induced antibiotic activity against Escherichia coli ATCC 25922 assessed as MIC fold reduction at 8 ug/ml after 18 hrs by microbroth dilution method; format: functional; settings: dose 8 µg/ml; method in brief: as §1
[16] = system: Escherichia coli; test: Antibacterial activity against Escherichia coli 94474 assessed as reduction in bacterial growth after 18 hrs in presence of cefiderocol by microbroth dilution method; format: functional; method in brief: as §4
[17] = system: Pseudomonas aeruginosa; test: Antibacterial activity against MDR clinical isolate Pseudomonas aeruginosa PA100036 assessed as potentiation of cefiderocol antibacterial activity by measuring FIC index after 18 hrs by microbroth dilution method; format: functional; method in brief: as §5
[18] = system: Pseudomonas aeruginosa; test: Antibacterial activity against colistin-resistant clinical isolate Pseudomonas aeruginosa PA91433 assessed as reduction in bacterial growth after 18 hrs in presence of cefiderocol by microbroth dilution method; format: functional; method in brief: as §5
[19] = system: Pseudomonas aeruginosa; test: Potentiation of pleuromutilin-induced antibiotic activity against Pseudomonas aeruginosa PAO1 assessed as MIC fold reduction at 8 ug/ml after 18 hrs by microbroth dilution method; format: functional; settings: dose 8 µg/ml
[20] = system: Pseudomonas aeruginosa; test: Antibacterial activity against MDR clinical isolate Pseudomonas aeruginosa PA108590 assessed as reduction in bacterial growth after 18 hrs by microbroth dilution method; format: functional; method in brief: as §2
[21] = system: Escherichia coli; test: Antibacterial activity against Escherichia coli 94393 assessed as potentiation of cefiderocol antibacterial activity by measuring FIC after 18 hrs by microbroth dilution method; format: functional; method in brief: as §4
[22] = system: Pseudomonas aeruginosa; test: Potentiation of niclosamide-induced antibiotic activity against Pseudomonas aeruginosa PAO1 assessed as MIC fold reduction at 8 ug/ml after 18 hrs by microbroth dilution method; format: functional; settings: dose 8 µg/ml
[23] = system: Escherichia coli; test: Potentiation of rifampicin-induced antibiotic activity against Escherichia coli ATCC 25922 assessed as MIC fold reduction at 8 ug/ml after 18 hrs by microbroth dilution method; format: functional; settings: dose 8 µg/ml

NC[C@H]1O[C@H](O[C@H]2[C@H](OCCCCc3cn(-c4ccc(NC(=O)c5cc(Cl)ccc5O)cc4)nn3)[C@@H](O[C@H]3O[C@H](CO)[C@@H](O)[C@H](N)[C@H]3O)[C@H](N)C[C@@H]2N)[C@H](N)C[C@@H]1O
fold change (FC) [1]: 4
fold change (FC) [2]: 4
MIC [3]: > 128 µg/mL
fold change (FC) [4]: 4
FIC [5]: 0.25
MIC [6]: 16 µg/mL
FIC [7]: 1
MIC [8]: > 128 µg/mL
FIC [9]: 0.5
MIC [10]: 32 µg/mL (≈ 38.3 µM)
fold change (FC) [11]: 4
fold change (FC) [12]: 4
fold change (FC) [13]: 4
Activity [14]: Active
fold change (FC) [15]: 4
MIC [16]: 8 µg/mL
FIC [17]: 1
MIC [18]: 1 µg/mL
fold change (FC) [19]: 4
MIC [20]: > 128 µg/mL
FIC [21]: 0.25
fold change (FC) [22]: 4
fold change (FC) [23]: 4
